In ChEMBL document CHEMBL1154447, “Synthesis, antimicrobial activity, pharmacophore analysis of some new 2-(substitutedphenyl/benzyl)-5-[(2-benzofuryl)carboxamido]benzoxazoles” (2008):
≈ marks a conversion by molar mass, not a printed value.

How the values were obtained:
Assay type in all cases: functional
Escherichia coli [1] = experiment: Antibacterial activity against Escherichia coli ATCC 25922 after 24 hrs by twofold serial dilution technique
Outline: (§1)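 Broth microdilution in Mueller-Hinton broth. Isolates were subcultured overnight on MHA at 37 °C and passaged at least twice. McFarland 0.5 cultures […] were diluted to 10⁵ cfu/ml, giving 10⁴ cfu/ml per well, over two-fold compound dilutions. Plates were incubated at 37 °C in a humid chamber for 24 h. MIC was the lowest concentration completely inhibiting macroscopic growth. Triplicate per run.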

Staphylococcus aureus [2] = experiment: Antibacterial activity against Staphylococcus aureus ATCC 25923 after 24 hrs by twofold serial dilution technique; outline: as §1
Pichia kudriavzevii = experiment: Antifungal activity against Candida krusei ATCC 6258 after 48 hrs by twofold serial dilution technique; conditions: ATCC 6258, 48 h
Outline: (§2)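 Yeasts were subcultured on SDA at 35 °C for 24-48 h and passaged twice. Broth microdilution followed CLSI M27-A in RPMI-1640 with L-glutamine, MOPS-buffered to pH 7. Inoculum was McFarland 0.5 (10⁶ cfu/ml) diluted to 10⁴ cfu/ml, giving 10³ cfu/ml per well. Incubated at 35 °C in a humid chamber and read at 48 h as the lowest concentration with no macroscopic growth. Triplicate per run.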

Pseudomonas aeruginosa [3] = experiment: Antibacterial activity against gentamicin-resistant Pseudomonas aeruginosa isolate after 24 hrs by twofold serial dilution technique
Outline: (§3)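 Broth microdilution in Mueller-Hinton broth. Strains were subcultured overnight on MHA at 37 °C and passaged at least twice. McFarland 0.5 cultures […] were diluted to 10⁵ cfu/ml, giving 10⁴ cfu/ml per well, against two-fold dilutions from 1000 to 0.06. Solvent and medium controls were included. Plates were held at 37 °C in a humid chamber for 24 h, in triplicate. MIC is the lowest concentration with no macroscopic growth.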

Escherichia coli [4] = experiment: Antibacterial activity against Escherichia coli isolate containing extended spectrum beta lactamase after 24 hrs by twofold serial dilution technique; outline: as §1
Candida albicans [5] = experiment: Antifungal activity against Candida albicans ATCC 10231 after 48 hrs by twofold serial dilution technique; conditions: ATCC 10231, 48 h; outline: as §2
Bacillus subtilis [6] = experiment: Antibacterial activity against Bacillus subtilis ATCC 6633 after 24 hrs by twofold serial dilution technique; outline: as §3
Klebsiella pneumoniae [7] = experiment: Antibacterial activity against Klebsiella pneumoniae isolate containing extended spectrum beta lactamase after 24 hrs by twofold serial dilution technique; outline: as §1
Staphylococcus aureus [8] = experiment: Antibacterial activity against methicillin-resistant Staphylococcus aureus isolate after 24 hrs by twofold serial dilution technique; outline: as §3
Candida albicans [9] = experiment: Antifungal activity against biofilm-positive Candida albicans isolate after 48 hrs by twofold serial dilution technique; outline: as §2
Klebsiella pneumoniae [10] = experiment: Antibacterial activity against Klebsiella pneumoniae RSHM 574 after 24 hrs by twofold serial dilution technique; outline: as §1
Bacillus subtilis [11] = experiment: Antibacterial activity against ceftriaxone-resistant Bacillus subtilis isolate after 24 hrs by twofold serial dilution technique; outline: as §3
Pseudomonas aeruginosa [12] = experiment: Antibacterial activity against Pseudomonas aeruginosa […] after 24 hrs by twofold serial dilution technique; outline: as §1

Row | Compound | MIC (Escherichia coli [1]; ATCC 25922, 24 h) | MIC (Staphylococcus aureus [2]; ATCC 25923, 24 h) | MIC (Pichia kudriavzevii) | MIC (Pseudomonas aeruginosa [3]) | MIC (Escherichia coli [4]) | MIC (Candida albicans [5]) | MIC (Bacillus subtilis [6]; ATCC 6633, 24 h) | MIC (Klebsiella pneumoniae [7]) | MIC (Staphylococcus aureus [8]) | MIC (Candida albicans [9]) | MIC (Klebsiella pneumoniae [10]) | MIC (Bacillus subtilis [11]) | MIC (Pseudomonas aeruginosa [12]) | MIC (Escherichia coli [1]) | MIC (Staphylococcus aureus [2]) | MIC (Bacillus subtilis [6])
1 | O=C(Nc1ccc2oc(Cc3ccc(F)cc3)nc2c1)c1cc2ccccc2o1 | 62.5 µg/mL (≈ 162 µM) | 125 µg/mL (≈ 324 µM) | 250 µg/mL (≈ 647 µM) | 125 µg/mL (≈ 324 µM) | 125 µg/mL (≈ 324 µM) | 62.5 µg/mL (≈ 162 µM) | 125 µg/mL (≈ 324 µM) | 125 µg/mL (≈ 324 µM) | 62.5 µg/mL (≈ 162 µM) | 62.5 µg/mL (≈ 162 µM) | 62.5 µg/mL (≈ 162 µM) | 125 µg/mL (≈ 324 µM) | 62.5 µg/mL (≈ 162 µM) | – | – | –
2 | CCc1ccc(-c2nc3cc(NC(=O)c4cc5ccccc5o4)ccc3o2)cc1 | 62.5 µg/mL (≈ 163 µM) | 125 µg/mL (≈ 327 µM) | 125 µg/mL (≈ 327 µM) | 62.5 µg/mL (≈ 163 µM) | 125 µg/mL (≈ 327 µM) | 62.5 µg/mL (≈ 163 µM) | 500 µg/mL (≈ 1310 µM) | 125 µg/mL (≈ 327 µM) | 62.5 µg/mL (≈ 163 µM) | 62.5 µg/mL (≈ 163 µM) | 62.5 µg/mL (≈ 163 µM) | 125 µg/mL (≈ 327 µM) | 62.5 µg/mL (≈ 163 µM) | – | – | –
3 | O=C(Nc1ccc2oc(-c3ccccc3)nc2c1)c1cc2ccccc2o1 | 62.5 µg/mL (≈ 176 µM) | 62.5 µg/mL (≈ 176 µM) | 62.5 µg/mL (≈ 176 µM) | 62.5 µg/mL (≈ 176 µM) | 125 µg/mL (≈ 353 µM) | 62.5 µg/mL (≈ 176 µM) | 125 µg/mL (≈ 353 µM) | 125 µg/mL (≈ 353 µM) | 62.5 µg/mL (≈ 176 µM) | 62.5 µg/mL (≈ 176 µM) | 62.5 µg/mL (≈ 176 µM) | 250 µg/mL (≈ 705 µM) | 62.5 µg/mL (≈ 176 µM) | – | – | –
4 | O=C(Nc1ccc2oc(Cc3ccc(Cl)cc3)nc2c1)c1cc2ccccc2o1 | 62.5 µg/mL (≈ 155 µM) | 125 µg/mL (≈ 310 µM) | 125 µg/mL (≈ 310 µM) | 125 µg/mL (≈ 310 µM) | 125 µg/mL (≈ 310 µM) | 62.5 µg/mL (≈ 155 µM) | 125 µg/mL (≈ 310 µM) | 125 µg/mL (≈ 310 µM) | 125 µg/mL (≈ 310 µM) | 62.5 µg/mL (≈ 155 µM) | 62.5 µg/mL (≈ 155 µM) | 125 µg/mL (≈ 310 µM) | 31.2 µg/mL (≈ 77.6 µM) | – | – | –
5 | CO[C@H]1/C=C/O[C@@]2(C)Oc3c(C)c(O)c4c(O)c(c(/C=N/N5CCN(C)CC5)c(O)c4c3C2=O)NC(=O)/C(C)=C\C=C\[C@H](C)[C@H](O)[C@@H](C)[C@@H](O)[C@@H](C)[C@H](OC(C)=O)[C@@H]1C [RIFAMPIN] | 1.9 µg/mL (≈ 2.31 µM) | 0.06 µg/mL (≈ 0.0729 µM) | – | > 500 µg/mL | 3.9 µg/mL (≈ 4.74 µM) | – | 0.12 µg/mL (≈ 0.146 µM) | 7.8 µg/mL (≈ 9.48 µM) | 0.9 µg/mL (≈ 1.09 µM) | – | 1.9 µg/mL (≈ 2.31 µM) | 3.9 µg/mL (≈ 4.74 µM) | > 500 µg/mL | – | – | –
6 | CC(C)(C)c1ccc(-c2nc3cc(NC(=O)c4cc5ccccc5o4)ccc3o2)cc1 | 62.5 µg/mL (≈ 152 µM) | 125 µg/mL (≈ 305 µM) | 125 µg/mL (≈ 305 µM) | 125 µg/mL (≈ 305 µM) | 125 µg/mL (≈ 305 µM) | 62.5 µg/mL (≈ 152 µM) | 125 µg/mL (≈ 305 µM) | 125 µg/mL (≈ 305 µM) | 62.5 µg/mL (≈ 152 µM) | 62.5 µg/mL (≈ 152 µM) | 62.5 µg/mL (≈ 152 µM) | 125 µg/mL (≈ 305 µM) | 62.5 µg/mL (≈ 152 µM) | – | – | –
7 | O=C(Nc1ccc2oc(Cc3ccccc3)nc2c1)c1cc2ccccc2o1 | 62.5 µg/mL (≈ 170 µM) | 125 µg/mL (≈ 339 µM) | 31.2 µg/mL (≈ 84.8 µM) | 62.5 µg/mL (≈ 170 µM) | 62.5 µg/mL (≈ 170 µM) | 62.5 µg/mL (≈ 170 µM) | 125 µg/mL (≈ 339 µM) | 62.5 µg/mL (≈ 170 µM) | 62.5 µg/mL (≈ 170 µM) | 31.2 µg/mL (≈ 84.8 µM) | 62.5 µg/mL (≈ 170 µM) | 125 µg/mL (≈ 339 µM) | 31.2 µg/mL (≈ 84.8 µM) | – | – | –
8 | GENTAMICIN | – | – | – | 62.5 µg/mL | 15.6 µg/mL | – | – | 7.8 µg/mL | 7.8 µg/mL | – | 0.24 µg/mL | 0.12 µg/mL | 31.2 µg/mL | 0.48 µg/mL | 0.48 µg/mL | 0.24 µg/mL
